Measurements: publication PMC9217999 (Targeted Oncology, 2022)
Entries after “also recorded” stand apart in the source; their conditions may differ.

Experiment: Safety and tolerability in iMATRIX-cobi Phase I/II study
Format: in vivo, human
How it was run: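 Patients aged 6 months to <30 years with relapsed/refractory solid tumors with MAPK pathway involvement. Oral test compound (20-mg tablet or suspension, with/without food) on Days 1–21 of 28-day cycles. Cumulative weekly weight-based dose rounded to 20 mg, capped at 60 mg/day. Rolling 6 escalation in cohorts of 3–6. Eye exams including OCT at baseline, cycle 1 Days 8/15, and each later cycle Day 1. All dosed patients evaluated.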

[1] = Dose escalation suspension (n = 26)
[2] = Dose escalation tablet (n = 18)

Compound: O=C(c1ccc(F)c(F)c1Nc1ccc(I)cc1F)N1CC(O)([C@@H]2CCCCN2)C1 [cobimetinib]
- DLTs (events) (0.6 mg/kg suspension): grade 1 chorioretinopathy
- DLTs (events) (1.0 mg/kg tablet): grade 3 headache; also recorded: grade 2 retinal detachment
- DLTs (events) (1.33 mg/kg suspension): grade 4 chorioretinopathy; also recorded: grade 1 serous retinal detachment
- Any treatment-related AE, G1 [1]: 6 (23) n (%)
- Any treatment-related AE, G2 [1]: 12 (46) n (%)
- Any treatment-related AE, G3 [1]: 4 (15) n (%)
- Any treatment-related AE, G4 [1]: 1 (4) n (%)
- Treatment-related AE: ALT increased, G1 [1]: 1 (4) n (%)
- Treatment-related AE: ALT increased, G2 [1]: 0 n (%)
- Treatment-related AE: ALT increased, G3 [1]: 1 (4) n (%)
- Treatment-related AE: ALT increased, G4 [1]: 0 n (%)
- Treatment-related AE: AST increased, G1 [1]: 1 (4) n (%)
- Treatment-related AE: AST increased, G2 [1]: 0 n (%)
- Treatment-related AE: AST increased, G3 [1]: 1 (4) n (%)
- Treatment-related AE: AST increased, G4 [1]: 0 n (%)
- Treatment-related AE: Abdominal pain, G1 [1]: 2 (8) n (%)
- Treatment-related AE: Abdominal pain, G2 [1]: 2 (8) n (%)
- Treatment-related AE: Abdominal pain, G3 [1]: 0 n (%)
- Treatment-related AE: Abdominal pain, G4 [1]: 0 n (%)
- Treatment-related AE: Anemia, G1 [1]: 1 (4) n (%)
- Treatment-related AE: Anemia, G2 [1]: 0 n (%)
- Treatment-related AE: Anemia, G3 [1]: 0 n (%)
- Treatment-related AE: Anemia, G4 [1]: 0 n (%)
- Treatment-related AE: Asthenia, G1 [1]: 0 n (%)
- Treatment-related AE: Asthenia, G2 [1]: 0 n (%)
- Treatment-related AE: Asthenia, G3 [1]: 0 n (%)
- Treatment-related AE: Asthenia, G4 [1]: 0 n (%)
- Treatment-related AE: Blood CPK increased, G1 [1]: 2 (8) n (%)
- Treatment-related AE: Blood CPK increased, G2 [1]: 1 (4) n (%)
- Treatment-related AE: Blood CPK increased, G3 [1]: 1 (4) n (%)
- Treatment-related AE: Blood CPK increased, G4 [1]: 0 n (%)
- Treatment-related AE: Chorioretinopathy, G1 [1]: 1 (4) n (%)
- Treatment-related AE: Chorioretinopathy, G2 [1]: 0 n (%)
- Treatment-related AE: Chorioretinopathy, G3 [1]: 0 n (%)
- Treatment-related AE: Chorioretinopathy, G4 [1]: 1 (4) n (%)
- Treatment-related AE: Constipation, G1 [1]: 1 (4) n (%)
- Treatment-related AE: Constipation, G2 [1]: 0 n (%)
- Treatment-related AE: Constipation, G3 [1]: 0 n (%)
- Treatment-related AE: Constipation, G4 [1]: 0 n (%)
- Treatment-related AE: Decreased appetite, G1 [1]: 2 (8) n (%)
- Treatment-related AE: Decreased appetite, G2 [1]: 0 n (%)
- Treatment-related AE: Decreased appetite, G3 [1]: 0 n (%)
- Treatment-related AE: Decreased appetite, G4 [1]: 0 n (%)
- Treatment-related AE: Dermatitis acneiform, G1 [1]: 4 (15) n (%)
- Treatment-related AE: Dermatitis acneiform, G2 [1]: 1 (4) n (%)
- Treatment-related AE: Dermatitis acneiform, G3 [1]: 1 (4) n (%)
- Treatment-related AE: Dermatitis acneiform, G4 [1]: 0 n (%)
- Treatment-related AE: Diarrhea, G1 [1]: 2 (8) n (%)
- Treatment-related AE: Diarrhea, G2 [1]: 7 (27) n (%)
- Treatment-related AE: Diarrhea, G3 [1]: 0 n (%)
- Treatment-related AE: Diarrhea, G4 [1]: 0 n (%)
- Treatment-related AE: Dry skin, G1 [1]: 4 (15) n (%)
- Treatment-related AE: Dry skin, G2 [1]: 0 n (%)
- Treatment-related AE: Dry skin, G3 [1]: 1 (4) n (%)
- Treatment-related AE: Dry skin, G4 [1]: 0 n (%)
- Treatment-related AE: Encephalopathy, G1 [1]: 0 n (%)
- Treatment-related AE: Encephalopathy, G2 [1]: 0 n (%)
- Treatment-related AE: Encephalopathy, G3 [1]: 0 n (%)
- Treatment-related AE: Encephalopathy, G4 [1]: 0 n (%)
- Treatment-related AE: Erythema, G1 [1]: 2 (8) n (%)
- Treatment-related AE: Erythema, G2 [1]: 0 n (%)
- Treatment-related AE: Erythema, G3 [1]: 0 n (%)
- Treatment-related AE: Erythema, G4 [1]: 0 n (%)
- Treatment-related AE: Fatigue, G1 [1]: 6 (23) n (%)
- Treatment-related AE: Fatigue, G2 [1]: 0 n (%)
- Treatment-related AE: Fatigue, G3 [1]: 0 n (%)
- Treatment-related AE: Fatigue, G4 [1]: 0 n (%)
- Treatment-related AE: Headache, G1 [1]: 3 (12) n (%)
- Treatment-related AE: Headache, G2 [1]: 2 (8) n (%)
- Treatment-related AE: Headache, G3 [1]: 0 n (%)
- Treatment-related AE: Headache, G4 [1]: 0 n (%)
- Treatment-related AE: Nausea, G1 [1]: 4 (15) n (%)
- Treatment-related AE: Nausea, G2 [1]: 0 n (%)
- Treatment-related AE: Nausea, G3 [1]: 0 n (%)
- Treatment-related AE: Nausea, G4 [1]: 0 n (%)
- Treatment-related AE: Paronychia, G1 [1]: 2 (8) n (%)
- Treatment-related AE: Paronychia, G2 [1]: 1 (4) n (%)
- Treatment-related AE: Paronychia, G3 [1]: 1 (4) n (%)
- Treatment-related AE: Paronychia, G4 [1]: 0 n (%)
- Treatment-related AE: Rash, G1 [1]: 2 (8) n (%)
- Treatment-related AE: Rash, G2 [1]: 0 n (%)
- Treatment-related AE: Rash, G3 [1]: 0 n (%)
- Treatment-related AE: Rash, G4 [1]: 0 n (%)
- Treatment-related AE: Transaminases increased, G1 [1]: 0 n (%)
- Treatment-related AE: Transaminases increased, G2 [1]: 0 n (%)
- Treatment-related AE: Transaminases increased, G3 [1]: 1 (4) n (%)
- Treatment-related AE: Transaminases increased, G4 [1]: 0 n (%)
- Treatment-related AE: Vomiting, G1 [1]: 2 (8) n (%)
- Treatment-related AE: Vomiting, G2 [1]: 0 n (%)
- Treatment-related AE: Vomiting, G3 [1]: 0 n (%)
- Treatment-related AE: Vomiting, G4 [1]: 0 n (%)
- Treatment-related AE: Weight increased, G1 [1]: 0 n (%)
- Treatment-related AE: Weight increased, G2 [1]: 0 n (%)
- Treatment-related AE: Weight increased, G3 [1]: 0 n (%)
- Treatment-related AE: Weight increased, G4 [1]: 0 n (%)
- Any treatment-related AE, G1 [2]: 7 (39) n (%)
- Any treatment-related AE, G2 [2]: 5 (28) n (%)
- Any treatment-related AE, G3 [2]: 4 (22) n (%)
- Any treatment-related AE, G4 [2]: 0 n (%)
- Treatment-related AE: ALT increased, G1 [2]: 1 (6) n (%)
- Treatment-related AE: ALT increased, G2 [2]: 0 n (%)
- Treatment-related AE: ALT increased, G3 [2]: 0 n (%)
- Treatment-related AE: ALT increased, G4 [2]: 0 n (%)
- Treatment-related AE: AST increased, G1 [2]: 1 (6) n (%)
- Treatment-related AE: AST increased, G2 [2]: 0 n (%)
- Treatment-related AE: AST increased, G3 [2]: 0 n (%)
- Treatment-related AE: AST increased, G4 [2]: 0 n (%)
- Treatment-related AE: Abdominal pain, G1 [2]: 4 (22) n (%)
- Treatment-related AE: Abdominal pain, G2 [2]: 0 n (%)
- Treatment-related AE: Abdominal pain, G3 [2]: 0 n (%)
- Treatment-related AE: Abdominal pain, G4 [2]: 0 n (%)
- Treatment-related AE: Anemia, G1 [2]: 1 (6) n (%)
- Treatment-related AE: Anemia, G2 [2]: 0 n (%)
- Treatment-related AE: Anemia, G3 [2]: 0 n (%)
- Treatment-related AE: Anemia, G4 [2]: 0 n (%)
- Treatment-related AE: Asthenia, G1 [2]: 0 n (%)
- Treatment-related AE: Asthenia, G2 [2]: 0 n (%)
- Treatment-related AE: Asthenia, G3 [2]: 0 n (%)
- Treatment-related AE: Asthenia, G4 [2]: 0 n (%)
- Treatment-related AE: Blood CPK increased, G1 [2]: 0 n (%)
- Treatment-related AE: Blood CPK increased, G2 [2]: 1 (6) n (%)
- Treatment-related AE: Blood CPK increased, G3 [2]: 0 n (%)
- Treatment-related AE: Blood CPK increased, G4 [2]: 0 n (%)
- Treatment-related AE: Chorioretinopathy, G1 [2]: 0 n (%)
- Treatment-related AE: Chorioretinopathy, G2 [2]: 0 n (%)
- Treatment-related AE: Chorioretinopathy, G3 [2]: 0 n (%)
- Treatment-related AE: Chorioretinopathy, G4 [2]: 0 n (%)
- Treatment-related AE: Constipation, G1 [2]: 3 (17) n (%)
- Treatment-related AE: Constipation, G2 [2]: 0 n (%)
- Treatment-related AE: Constipation, G3 [2]: 0 n (%)
- Treatment-related AE: Constipation, G4 [2]: 0 n (%)
- Treatment-related AE: Decreased appetite, G1 [2]: 2 (11) n (%)
- Treatment-related AE: Decreased appetite, G2 [2]: 0 n (%)
- Treatment-related AE: Decreased appetite, G3 [2]: 1 (6) n (%)
- Treatment-related AE: Decreased appetite, G4 [2]: 0 n (%)
- Treatment-related AE: Dermatitis acneiform, G1 [2]: 0 n (%)
- Treatment-related AE: Dermatitis acneiform, G2 [2]: 0 n (%)
- Treatment-related AE: Dermatitis acneiform, G3 [2]: 0 n (%)
- Treatment-related AE: Dermatitis acneiform, G4 [2]: 0 n (%)
- Treatment-related AE: Diarrhea, G1 [2]: 8 (44) n (%)
- Treatment-related AE: Diarrhea, G2 [2]: 1 (6) n (%)
- Treatment-related AE: Diarrhea, G3 [2]: 0 n (%)
- Treatment-related AE: Diarrhea, G4 [2]: 0 n (%)
- Treatment-related AE: Dry skin, G1 [2]: 2 (11) n (%)
- Treatment-related AE: Dry skin, G2 [2]: 2 (11) n (%)
- Treatment-related AE: Dry skin, G3 [2]: 0 n (%)
- Treatment-related AE: Dry skin, G4 [2]: 0 n (%)
- Treatment-related AE: Encephalopathy, G1 [2]: 0 n (%)
- Treatment-related AE: Encephalopathy, G2 [2]: 0 n (%)
